Laboratory results from the EternaBench riboswitch data.

System: MS2 coat protein
Test: apparent Kd, MS2 coat protein; higher = weaker binding; RNA-MaP array; FMN 200 µM where present
Procedure, shortened: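 SNAP-549-labelled MS2 coat protein, doubled from 0.7 or 1.5 nM to 3 µM, was titrated over designs transcribed by stalled E. coli RNA polymerase on Illumina sequencing-chip clusters. Titrations were run without and then with constant ligand in 100 mM Tris-HCl pH 7.5, 80 mM KCl, 4 mM MgCl2, BSA, DTT, yeast tRNA and Tween-20. The apparent Kd is the median of filtered per-cluster fits to green signal normalised to red-channel RNA signal and control-cluster median Fmax.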

[1] = designed as: OFF switch for flavin mononucleotide, no ligand
[2] = ligand present: flavin mononucleotide, designed as: OFF switch for flavin mononucleotide
[3] = designed as: ON switch for flavin mononucleotide, no ligand
[4] = ligand present: flavin mononucleotide, designed as: ON switch for flavin mononucleotide

In the case of “UUUUAACAUGAGGAUCACCCAUGUGAGGAUAUCGAAAUUUAUAUUUAUAUUUAUUAAACGAGAAGGCACAUUUU”, the “apparent Kd” value [1] is reported as 70.2 nM and the “apparent Kd” value [2] is reported as 100 nM.
In the case of “AAAAGACAUGAGGAUCACCCAUGUUAAGACGUGGGAGGAUAUGUAUGGAAAACAUGCUGUACAGAAGGCCCGUGUC”, the “apparent Kd” value [3] is reported as 53.8 nM and the “apparent Kd” value [4] is reported as 19.7 nM.
For “AUUAUUAUAAAUUUGGCAAGUAUCAGAAGGCGUUACAUGAGGAUCACCCAUGUUUUGUAUAGUAACGAGGAUAUGAUAUGGAAA”, the “apparent Kd” value [1] was 15.2 nM and the “apparent Kd” value [2] was 13.5 nM.
For “CCAGAGUGAGGAUAUGCAUAAAGGUGCUGUCCCGUGGCUUGACAUGAGGAUCACCCAUGUAGAAGGUGCGUUGU”, the “apparent Kd” value [1] was 48.7 nM and the “apparent Kd” value [2] was 40.3 nM.
“AGUCGGAGCAGAGGAUAUACAUGAGGAUCACCCAUGUAAUAGGAUGAAGCCUGGAAACAGGCAAUGUAGAAGGCUGCUCCGACA” was tested, and the “apparent Kd” value [1] was 60.1 nM and the “apparent Kd” value [2] was 589 nM.
For “UGAUGUCGCGAGGAUAUCCAAGAGGACUUUCUGGGAGAAGGUGCGACAUGAGGAUCACCCAUGUCAUAAGGAGU”, the “apparent Kd” value [1] was 109 nM and the “apparent Kd” value [2] was 287 nM.
In the case of “AUAUUUAAUAUAGGAUAUAGGAAGAAUGAUGAACUAGAAGGAUAACAUACAUGAGGAUCACCCAUGUCCCAUGUGAUCACCCAU”, the “apparent Kd” value [1] is reported as 321 nM and the “apparent Kd” value [2] is reported as 338 nM.
For “AAAAUACAUGAGGAUCACCCAUGUCAGGAUAUGCUAAAAAAAAAAUUAAAAAAAAAAUGUAGAAGGGACUAAAA”, the “apparent Kd” value [1] was 99 nM and the “apparent Kd” value [2] was 106 nM.
With “UUAUAUAGUGUGAGGAUAUGCUGGUCCUUGGAUCAGCAGAAGGCACAUGAGGAUCACCCAUGUAGUUUAUUUUU” the “apparent Kd” value [1] was 25.4 nM and the “apparent Kd” value [2] was 144 nM.
In the case of “UUUUCUACUGAGGAUAUUAUAUUACCCGACUGAUAAGAAGGCAGUACAUGAGGAUCACCCAUGUGGGUAGCCAU”, the “apparent Kd” value [1] is reported as 21.8 nM and the “apparent Kd” value [2] is reported as 31 nM.
“ACGUGACAUGAGGAUCACCCAUGUGAGGAUAUCUGGAUAAUUUUUAUUUUAGAUAUCCAGAGAAGGCACAUGUU” was tested, and the “apparent Kd” value [1] was 206 nM and the “apparent Kd” value [2] was 173 nM.
In the case of “ACAUGAGGAUCACCCAUGUUCACAUAGGAUAUUGAUUUUAUUGGUUUUAGAAUAGUUAUUAAGCUCAAGAAGGAUGCCAGUUGU”, the “apparent Kd” value [3] is reported as 12.4 nM and the “apparent Kd” value [4] is reported as 9.97 nM.
In the case of “UGUCGGAGCAGAGGAUAUUACAUGAGGAUCACCCAUGUAUGAACCAAUAUCUGGAAACAGCAAUGUAAGAAGGCUGCUCCGACA”, the “apparent Kd” value [1] is reported as 7.16 nM and the “apparent Kd” value [2] is reported as 47.3 nM.
“UCGGCGCGAGGAUAUACGUUUGCUUUUUUUUGUCUUUGUGUACAUGAGGAUCACCCAUGUAGAAGGCGCGCCGC” was tested, and the “apparent Kd” value [1] was 21.3 nM and the “apparent Kd” value [2] was 36.7 nM.
“GUCAGCUCGUGAGGAUAUACAACACUGCUUCGGCAGUGUAUUAAGAUCACAUGAGGAUCACCCAUGUAGAAGGCACGAGCUGAC” was tested, and the “apparent Kd” value [1] was 12.9 nM and the “apparent Kd” value [2] was 251 nM.
“CUCCGGCGUGUAGGAUAUGGAUCCGAUUAGGAUCCAGAAGGACAUGAGGAUCACCCAUGUACAUGUAAACAGUCAUCACCGGAG” was tested, and the “apparent Kd” value [1] was 6.24 nM and the “apparent Kd” value [2] was 6.99 nM.
For “GAGGAUUUUUAGCUGACAUGAGGAUCACCCAUGUCUUGACCCAGAAGGGCGUGGGAUUCCCAACCGCAGGAUAUGGAUAGUCGG”, the “apparent Kd” value [3] was 64.8 nM and the “apparent Kd” value [4] was 35.7 nM.
For “UUUCUUGGGCAAGGAUAUCCUGUGCGGUUCUGGCUCGUGUCUGUCACAUGAGGAUCACCCAUGUGGGAGAAGGUGCCUGCGGUC”, the “apparent Kd” value [1] was 6.13 nM and the “apparent Kd” value [2] was 6.1 nM.
For “CAAGUCAUAGCUUCUUAGCCAGCCAGAAGGGUCUACAUGAGGAUCACCCAUGUGGUCUCGAAGGGACAGGAUAUGGAGGGCGUA”, the “apparent Kd” value [1] was 11.1 nM and the “apparent Kd” value [2] was 37.7 nM.
For “AGGUGUCCUGAGAAAUUUCUCGACAUGAGGAUCACCCAUGUAGAGGAUAUCGACGCUGUGCGGUUCGAGAAGGCUACACGAAUU”, the “apparent Kd” value [1] was 12.7 nM and the “apparent Kd” value [2] was 94.3 nM.
“AUAUAGUCAGGAUAUCGAAGUGUGUGUUGGUUUGUAAUUUACGAGAAGGGACAUGAGGAUCACCCAUGUAGGAA” was tested, and the “apparent Kd” value [1] was 40.1 nM and the “apparent Kd” value [2] was 34.9 nM.
With “AUAAUUUUAUAUAUCAUUUUAAUCAGAAGGCAUAACAUGAGGAUCACCCAUGUAUAUUAUUGUUAUGAGGAUAUGAUUUGGUUA” the “apparent Kd” value [1] was 19.1 nM and the “apparent Kd” value [2] was 78.3 nM.
With “CUUCUGUAAGGAUAUGUAAAUUGCUGGCCACACCAGCACCGGCAGAAGGUACAUGAGGAUCACCCAUGUGGGUU” the “apparent Kd” value [1] was 219 nM and the “apparent Kd” value [2] was 137 nM.
“GGUCCACGAGGAUAUCGAUUAUAGUACAUGAGGAUCACCCAUGUUGUCCAGGUUUCGAUUCGAGAAGGCGUGGGUU” was tested, and the “apparent Kd” value [1] was 54.4 nM and the “apparent Kd” value [2] was 39 nM.
In the case of “UUACCUCAUGAGAAGGACAUGAGGAUCACCCAUGUAGGAUAUCAUGGGUCAGUGGAAUUGAAUCUUCGGAUUCAAUAACUCUAC”, the “apparent Kd” value [3] is reported as 140 nM and the “apparent Kd” value [4] is reported as 44 nM.
For “CAGGUCUGAGGAUAUCCAUCCUCCUACAUGAGGAUCACCCAUGUUUCCCUCUGGGUUUUCGGAGAAGGCAGUUUUU”, the “apparent Kd” value [1] was 749 nM and the “apparent Kd” value [2] was 525 nM.
With “CAAUUCCGAGGAUAUACAUGAGGAUCACCCAUGUCGGGCCUCAGCGUUUAGCGCUUAAGUAGAAGGUGGGUUUC” the “apparent Kd” value [1] was 40.7 nM and the “apparent Kd” value [2] was 54.5 nM.
For “AGAUGACAAAGUCAUCUUCAACGGACAUGAGGAUCACCCAUGUAGGAUAUGCUACUCAAAGAGUAGCAGAAGGACAUGUGUCUU”, the “apparent Kd” value [1] was 35 nM and the “apparent Kd” value [2] was 193 nM.
With “UAUAUUAUUAUAGGAUAUGGAUAUGAUGCAUAUCCAGAAGGGUGAUUAUAAUAUAUUCUGUACAUGAGGAUCACCCAUGUUUAU” the “apparent Kd” value [3] was 258 nM and the “apparent Kd” value [4] was 75.9 nM.
With “AAUAUGUUGCAGAAGGUUAUUUUUAUAACGAUCCAUGAGACAUGAGGAUCACCCAUGUAAUAGAUGAAGGAUAUGCAAUAUAUU” the “apparent Kd” value [1] was 6.21 nM and the “apparent Kd” value [2] was 5.84 nM.
In the case of “GGUCCGUAACAGAAGGCCGUAACUGGUAGUGGCGGAGGAUAUGUGGGCGGCCCUUGACAACAUGAGGAUCACCCAUGUAUGUAA”, the “apparent Kd” value [3] is reported as 335 nM and the “apparent Kd” value [4] is reported as 20.3 nM.
With “GCGAUUGCGUAGAAGGUACAAUAUAUUUCAUUGUAAGGAUAUACUUACAUGAGGAUCACCCAUGUUAAUGGAAUUUGCAAUCGC” the “apparent Kd” value [3] was 74.1 nM and the “apparent Kd” value [4] was 28.9 nM.
In the case of “GCCAGGAUGUAAGGAUAUGCUGAGGAUAACUCAGCAGAAGGUACAUGAGGAUCACCCAUGUAAUCCUAAUAAUAAUAACCUGGC”, the “apparent Kd” value [1] is reported as 11.5 nM and the “apparent Kd” value [2] is reported as 17.4 nM.
“AAUUAGGUCACAGGAUAUACUACAUCCAAUGCAGUAGAAGGGUGACACAUUCUGUGCAGACAUGAGGAUCACCCAUGUAACCAC” was tested, and the “apparent Kd” value [3] was 11.6 nM and the “apparent Kd” value [4] was 6.39 nM.
With “GUGCACACUCGAGGAUAUCGGAGUUUUUUUCUUCGAGAAGGCGAUUCGUGCCGUGUUAUUUUGGACAUGAGGAUCACCCAUGUG” the “apparent Kd” value [3] was 79.9 nM and the “apparent Kd” value [4] was 34.4 nM.
“GUCAGCUCGUGAGGAUAUACAACACUGCUUCGGCAGUGUAUUAAGAGCACAUGAGGAUCACCCAUGUAGAAGGCACGAGCUGAU” was tested, and the “apparent Kd” value [1] was 5.58 nM and the “apparent Kd” value [2] was 7.61 nM.
“ACAUACAUUCGAGGAUAUCGGUGAUUAAUUUUACGAGAAGGCGAUUUAAGGCAUAAUGCUUUAGACAUGAGGAUCACCCAUGUA” was tested, and the “apparent Kd” value [3] was 72.9 nM and the “apparent Kd” value [4] was 34.4 nM.
For “UAGAAGUCAGGAUAUGCAUGGCGGGACUUGCGUCGUGGCGUGCAGAAGGGACAUGAGGAUCACCCAUGUGGAGC”, the “apparent Kd” value [1] was 116 nM and the “apparent Kd” value [2] was 169 nM.
In the case of “CUAUUUAGUGCCUCAUGUACAUGAGGAUCACCCAUGUUAACUUAGGAUAUAUUUAUAUUGAUAGAGUAGAAGGAAGUACUAUUG”, the “apparent Kd” value [1] is reported as 70.2 nM and the “apparent Kd” value [2] is reported as 61 nM.
“AAUAACAGAGGAUAUACUAUUUUAUGUGUUUGUUAUUUUGAACAUGAGGAUCACCCAUGUAGAAGGCUGAUUAA” was tested, and the “apparent Kd” value [1] was 44.4 nM and the “apparent Kd” value [2] was 43.9 nM.
With “CUAGUAUAUCAGGAUAUGAUAAUGUGUAGUAUAUCAGAAGGGAUGACAUGAGGAUCACCCAUGUUAAGGGAUGA” the “apparent Kd” value [1] was 58.1 nM and the “apparent Kd” value [2] was 118 nM.
With “AGAUUGAAUGAGGAUAUCGAAGCGGGUACGAAGCGAGAAGGCAUGACAUGAGGAUCACCCAUGUAGUGUGGGUU” the “apparent Kd” value [1] was 465 nM and the “apparent Kd” value [2] was 435 nM.
For “CUUGUGUUAGGAUAUGCGCCCUGAAGUGGAAGGGCCAGAGAGCAGAAGGGACAUGAGGAUCACCCAUGUGUGAC”, the “apparent Kd” value [1] was 79.7 nM and the “apparent Kd” value [2] was 125 nM.
In the case of “GCCAGGUGGGUAGGAUAUGGCUAUGUCUCAUUGCUAGAAGGACCAACUGCUACAUGAGGAUCACCCAUGUCGUAGUGCACCCGG”, the “apparent Kd” value [3] is reported as 78.9 nM and the “apparent Kd” value [4] is reported as 25.4 nM.
In the case of “AACAGCUCGUCAGGAUAUAUUUACUUAUAUUGUAUUUAUGUACAUGAGGAUCACCCAUGUUGUUAGUAGAAGGGACGAGCUGAA”, the “apparent Kd” value [1] is reported as 7.42 nM and the “apparent Kd” value [2] is reported as 7.32 nM.
“AUCAGCUCGUCAGGAUAUACGUCACUGCGUCAGCAGUGUGGUAAGAUCACAUGAGGAUCACCCAUGUAGAAGGGAGGAGCUGAU” was tested, and the “apparent Kd” value [1] was 15 nM and the “apparent Kd” value [2] was 438 nM.
For “AGUGCCUCGAGAGGAUAUACAUGAGGAUCACCCAUGUAAGUAGAGGUGGAAACACCUCUACAAAUGUAGAAGGCUCGAGGCACA”, the “apparent Kd” value [1] was 18 nM and the “apparent Kd” value [2] was 52.2 nM.
“CCGAGUAGCGCAGGAUAUGACUUGGUUGUUUGGUCAGAAGGGUGAUUCUCGGUAAGAAACAGGACAUGAGGAUCACCCAUGUCA” was tested, and the “apparent Kd” value [3] was 102 nM and the “apparent Kd” value [4] was 24.9 nM.
